{"source": "ChEMBL document CHEMBL1124972", "about": "“Antiatherosclerotic agents. A structurally novel bivalent inhibitor of acylCoA:cholesterol O-acyltransferase with systemic activity” (J Med Chem, 1990)", "key": {"[1]": {"target": "T1, Acyl-CoA:cholesterol acyltransferase (Oryctolagus cuniculus) (UniProt Q95214)", "T1 sequence (whole entry)": "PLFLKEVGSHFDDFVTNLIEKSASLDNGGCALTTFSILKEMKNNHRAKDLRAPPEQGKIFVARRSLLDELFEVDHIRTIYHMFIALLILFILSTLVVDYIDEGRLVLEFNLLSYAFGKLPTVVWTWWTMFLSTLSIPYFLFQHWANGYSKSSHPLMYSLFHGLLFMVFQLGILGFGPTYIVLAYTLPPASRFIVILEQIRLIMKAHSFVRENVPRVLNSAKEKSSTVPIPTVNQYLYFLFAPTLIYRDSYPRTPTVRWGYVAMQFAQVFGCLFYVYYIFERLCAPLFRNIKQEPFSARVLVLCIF", "assay": "In vitro inhibitory activity against Acyl coenzyme A:cholesterol acyltransferase at a concentration of 5 ug/mL; call rule not given here"}, "[2]": {"target": "T2, Acyl-CoA:cholesterol acyltransferase (Oryctolagus cuniculus, UniProt Q95214)", "T2 sequence (Q95214 whole entry)": "T1 sequence (whole entry)", "assay": "In vitro inhibitory activity against Acyl coenzyme A:cholesterol acyltransferase", "summary_of_the_method": "(§1)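 Cellular assay: Fu5AH cells cultured with [³H]cholesterol-labeled hyperlipemic plasma lipoproteins; inhibition of [³H]cholesteryl ester synthesis and accumulation measured; IC50 given in μg/mL.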"}, "[3]": {"target": "T1, Acyl-CoA:cholesterol acyltransferase (Oryctolagus cuniculus)", "assay": "Arterial Acyl coenzyme A:cholesterol acyltransferase activity was measured in vitro in rabbit aorta after administration of 50 mg/Kg", "assay_type": "functional, organism-based", "summary_of_the_method": "(§2)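 Rabbits given 10-day cholesterol feeding to raise arterial ACAT, then dosed orally at 50 mg kg⁻¹ day⁻¹ for 6 days; aortas excised, incubated in vitro with [1-14C]oleate for 3 h; ACAT activity as cholesteryl [14C]oleate formed, dpm/100 mg wet weight aorta; means of 2 animals per group.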"}, "Rattus norvegicus [4]": {"test_system": "Rattus norvegicus", "assay": "Tested for plasma cholesterol levels against rat after 2.5 hours of oral administration.", "assay_type": "functional, organism-based", "summary_of_the_method": "(§3)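 Male Sprague-Dawley rats (4 per group) intubated orally with 0.6 mL suspension of 1 μCi [4-14C]cholesterol (53 Ci/Mol), corn oil, ethanol, DMSO and 1 mg cholesterol, with or without test agent at 30 mg/kg. Two rats per group bled by cardiac puncture at 2.5 and 6 h; plasma [14C]cholesterol measured as dpm/mL; mean of two animals.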"}, "[5]": {"target": "T1, Acyl-CoA:cholesterol acyltransferase (Oryctolagus cuniculus)", "assay": "Reduction of ACAT activity after treatment was measured in rabbit aorta", "assay_type": "functional, tissue-based", "summary_of_the_method": "as §2"}, "Rattus norvegicus [6]": {"test_system": "Rattus norvegicus", "assay": "Tested for plasma cholesterol levels against rat after 6.0 hours of oral administration.", "assay_type": "functional, organism-based", "summary_of_the_method": "as §3"}, "Oryctolagus cuniculus [7]": {"test_system": "Oryctolagus cuniculus", "assay": "Tested in vivo for atheromatous lesion development in Netherland Dwarf rabbit", "assay_type": "functional", "summary_of_the_method": "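Netherland Dwarf rabbits on cholesterol-containing atherogenic diet, dosed at 50 mg/kg; aortic lesion formation scored as % surface involvement, with plasma total cholesterol (mg/dL); means (±SEM) of 8 animals per group.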"}, "[8]": {"test_system": "Sterol O-acyltransferase 1 (Rattus norvegicus)", "assay": "Reduction of ACAT activity after treatment was measured in rat liver"}, "Oryctolagus cuniculus [9]": {"test_system": "Oryctolagus cuniculus", "assay": "Tested in vivo for plasma cholesterol levels in Netherland Dwarf rabbit", "assay_type": "functional, organism-based", "summary_of_the_method": "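Netherland Dwarf rabbits fed cholesterol-containing atherogenic diet, with test agent at 50 mg/kg; plasma total cholesterol in mg/dL measured, alongside aortic lesion surface involvement; means ±SEM of 8 animals per group.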"}, "[10]": {"target": "T3, Sterol O-acyltransferase 1 (Rattus norvegicus) (UniProt O70536)", "T3 sequence (whole entry)": "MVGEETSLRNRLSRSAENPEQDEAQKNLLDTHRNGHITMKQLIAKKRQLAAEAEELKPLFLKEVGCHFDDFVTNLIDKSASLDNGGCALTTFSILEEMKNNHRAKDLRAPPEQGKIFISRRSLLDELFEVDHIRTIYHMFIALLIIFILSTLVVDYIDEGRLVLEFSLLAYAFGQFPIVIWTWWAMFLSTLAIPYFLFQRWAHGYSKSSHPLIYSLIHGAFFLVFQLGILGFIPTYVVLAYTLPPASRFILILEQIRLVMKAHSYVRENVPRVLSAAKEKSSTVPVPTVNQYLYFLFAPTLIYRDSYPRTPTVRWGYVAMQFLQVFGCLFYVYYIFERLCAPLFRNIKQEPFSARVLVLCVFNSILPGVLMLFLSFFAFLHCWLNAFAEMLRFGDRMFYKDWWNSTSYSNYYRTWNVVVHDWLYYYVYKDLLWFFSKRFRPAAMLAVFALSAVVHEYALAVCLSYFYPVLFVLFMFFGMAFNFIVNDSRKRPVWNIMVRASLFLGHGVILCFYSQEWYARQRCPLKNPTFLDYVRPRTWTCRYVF", "assay": "ACAT inhibitory activity was measured in rat liver after administration of 30 mg/Kg", "assay_type": "functional, organism-based", "summary_of_the_method": "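Male Sprague-Dawley rats (435-460 g) fed Purina chow with compound in diet (calculated 30 mg kg⁻¹ day⁻¹) for 8 days; liver minces incubated in vitro with [1-14C]oleate for 90 min; ACAT activity read as cholesteryl [14C]oleate formed, dpm/100 mg wet weight; means of 2 animals per group.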"}, "[11]": {"target": "T2, Acyl-CoA:cholesterol acyltransferase", "assay": "In vitro inhibitory activity against Acyl coenzyme A:cholesterol acyltransferase; a = inactive", "summary_of_the_method": "as §1"}}, "data": [{"smiles": "COc1c2occc2c(OC)c2c(=O)cc(CN3CCN(CC(O)CN4CCN(Cc5cc(=O)c6c(OC)c7ccoc7c(OC)c6o5)CC4)CC3)oc12", "values": [{"measurement": "inhibition", "setting": "[1]", "result": 7, "unit": "%"}]}, {"smiles": "COc1c2c(c(OC)c3c(=O)cc(CN4CCC(CCC5CCN(Cc6cc(=O)c7c(OC)c8c(c(OC)c7o6)OCC8)CC5)CC4)oc13)CCO2", "values": [{"measurement": "IC50", "setting": "[2]", "result": 4.19, "unit": "µM"}]}, {"smiles": "COc1c2occc2c(OC)c2c(=O)cc(CN3CCC(CCC4CCN(Cc5cc(=O)c6c(OC)c7ccoc7c(OC)c6o5)CC4)CC3)oc12", "values": [{"measurement": "IC50", "setting": "[2]", "result": 1.12, "unit": "µM"}, {"measurement": "ACAT activity (dpm/100 mg wet wt)", "setting": "[3]", "result": 305}, {"measurement": "Plasma [14C] cholesterol", "setting": "Rattus norvegicus [4]", "result": 818, "unit": "dpm/mL"}, {"measurement": "Reduction", "setting": "[5]", "result": 42, "unit": "%"}, {"measurement": "Plasma [14C] cholesterol", "setting": "Rattus norvegicus [6]", "result": 3880, "unit": "dpm/mL"}, {"measurement": "Surface involvement", "setting": "Oryctolagus cuniculus [7]", "result": "<10", "unit": "%"}, {"measurement": "Reduction", "setting": "[8]", "result": 62, "unit": "%"}, {"measurement": "Plasma total cholesterol", "setting": "Oryctolagus cuniculus [9]", "result": 271, "unit": "mg/dL"}, {"measurement": "ACAT activity (dpm/100 mg wet wt)", "setting": "[10]", "result": 535}]}, {"smiles": "COc1c2occc2c(O)c2c(=O)cc(CN3CCC(CCC4CCN(Cc5cc(=O)c6c(O)c7ccoc7c(OC)c6o5)CC4)CC3)oc12", "values": [{"measurement": "IC50", "setting": "[11]", "result": "Not Active"}]}, {"smiles": "COc1c2occc2c(OC)c2c(=O)cc(CN3CCN(CCN4CCN(Cc5cc(=O)c6c(OC)c7ccoc7c(OC)c6o5)CC4)CC3)oc12", "values": [{"measurement": "inhibition", "setting": "[1]", "result": 5, "unit": "%"}]}, {"smiles": "COc1c2occ(F)c2c(OC)c2c(=O)cc(CN3CCC(CCC4CCN(Cc5cc(=O)c6c(OC)c7c(F)coc7c(OC)c6o5)CC4)CC3)oc12", "values": [{"measurement": "IC50", "setting": "[2]", "result": "< 13.4", "unit": "µM"}]}, {"smiles": "COc1c2occc2c(OC)c2c(=O)cc(CN3CCC(CCCC4CCN(Cc5cc(=O)c6c(OC)c7ccoc7c(OC)c6o5)CC4)CC3)oc12", "values": [{"measurement": "IC50", "setting": "[2]", "result": 5.78, "unit": "µM"}]}, {"smiles": "COc1c2occc2c(OC)c2c(=O)cc(CN3CCC(C4CCN(Cc5cc(=O)c6c(OC)c7ccoc7c(OC)c6o5)CC4)CC3)oc12", "values": [{"measurement": "inhibition", "setting": "[1]", "result": 0, "unit": "%"}]}]}
